Converted amounts (≈) assume the structure as drawn. Some results are limits rather than exact numbers.

As a reminder, the IC50 is the concentration that gives 50% inhibition. By inhibition is commonly meant the share of the control response that was lost under treatment.

One assay concerns Neutrophil. The assay can be described thus: Anti-inflammatory activity in human neutrophils assessed as inhibition of fMLP/CB-induced elastase release pre-incubated for 5 mins before fMLP/CB stimulation using MeO-Suc-Ala-Ala-Pro-Val-pnitroanilide as substrate. In kind it is functional, cell-based. The essentials:
(§1)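 Neutrophils were isolated by dextran sedimentation, Ficoll Hypaque centrifugation and hypotonic lysis of erythrocytes, then held in Ca2+-free HBSS pH 7.4 at 4 °C. Cells at 6 × 10^5/mL with 100 μM substrate were equilibrated 2 min at 37 °C and given compound or 0.1% DMSO vehicle for 5 min. They were activated with 100 nM fMLP plus 0.5 μg/mL cytochalasin B, and A405 was monitored continuously. Release is expressed as percent of the drug-free activated control. Mean ± SD.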
As for `CC(=O)O[C@H]1CC[C@]2(C)[C@H]3CCC4[C@@H]([C@]5(C)CC[C@@H](O)C(C)(C)O5)CC[C@@]4(C)[C@]3(C)CC[C@H]2C1(C)C` (some centres not stated), the half-inhibitory concentration (IC50) was greater than 10 mg/L.
On to `COc1cc([C@H]2OC[C@H]3[C@@H]2CO[C@@H]3c2ccc(O)c(OC)c2)ccc1O`, for which the 50% inhibitory concentration (IC50) was greater than 10 mg/L.
For the compound `O=C1C=CC2(O)CC(=O)OC2C1` (configuration not stated), the half-inhibitory concentration (IC50) was greater than 10 mg/L.
On the same count and under the same terms, the figure for `COc1ccc([C@H]2OC[C@@H]3C(=O)OC[C@@H]32)cc1OC` is greater than 10 mg/L; for `C/C(=C\C(=O)O)CC[C@H]1C(CO)=CC[C@H]2[C@@](C)(CO)CCC[C@]12C` it is greater than 10 mg/L.
Turning to `CC(=O)O[C@H]1CC[C@]2(C)[C@H]3CCC4[C@@H]([C@@](C)(O)CCC=C(C)C)CC[C@@]4(C)[C@]3(C)CC[C@H]2C1(C)C` (some centres not stated), the 50% inhibitory concentration (IC50) was greater than 10 mg/L.
Take `COC(C)(C)/C=C/C[C@](C)(O)[C@H]1CC[C@]2(C)C1CC[C@@H]1[C@@]3(C)CC[C@H](OC(C)=O)C(C)(C)[C@@H]3CC[C@]12C` (some centres not stated): the concentration for half-maximal inhibition (IC50) is greater than 10 mg/L.
As to `CC(=O)O[C@H]1CC[C@]2(C)[C@H]3CC=C4[C@@H]5CC(C)(C)CC[C@]5(C(=O)O)CC[C@@]4(C)[C@]3(C)CC[C@H]2C1(C)C` [ACETYL OLEANOLIC ACID], the half-inhibitory concentration (IC50) is greater than 10 mg/L.
For `C[C@@H]1O[C@@H](OC[C@H]2O[C@@H](OCCc3ccc(O)c(O)c3)[C@H](O)[C@@H](O)[C@@H]2OC(=O)/C=C/c2ccc(O)c(O)c2)[C@H](O)[C@H](O)[C@H]1O` [FORSYTHIASIDE], the IC50 was greater than 10 mg/L.
With `C[C@H]1[C@H](C)CC[C@]2(C(=O)O)CC[C@]3(C)C(=CC[C@@H]4[C@@]5(C)CC[C@H](O)C(C)(C)[C@@H]5CC[C@]43C)[C@H]12` [URSOLIC ACID], the IC50 worked out at 0.8 mg/L (≈ 1.75 µM) and the inhibition entry was “Dose-dependent effect”.
Consider `C=C1CC[C@H]2[C@@](C)(COC=O)CCC[C@]2(C)[C@H]1CC/C(C)=C\C(=O)O`, for which the IC50 is greater than 10 mg/L.
As for `C=C1CC[C@@H]2[C@](C)(CCC[C@@]2(C)C(=O)O)[C@H]1CC/C(C)=C\C(=O)O`, the IC50 was greater than 10 mg/L.
With `C=C1CC[C@H]2[C@](C)(CO)CCC[C@]2(C)[C@H]1CC/C(C)=C/C(=O)O`, the IC50 was greater than 10 mg/L.

The next assay deals with Neutrophil. The assay can be described thus: Anti-inflammatory activity in human neutrophils assessed as inhibition of fMLP/CB-induced elastase release at 10 ug/ml pre-incubated for 5 mins before fMLP/CB stimulation using MeO-Suc-Ala-Ala-Pro-Val-pnitroanilide as substrate. In kind it is functional. The essentials: as §1
In the case of `C[C@H]1[C@H](C)CC[C@]2(C(=O)O)CC[C@]3(C)C(=CC[C@@H]4[C@@]5(C)CC[C@H](O)C(C)(C)[C@@H]5CC[C@]43C)[C@H]12` [URSOLIC ACID], the inhibition at 10 µg/mL was greater than 50%.

The subject of a further assay is Neutrophil. The assay can be described thus: Anti-inflammatory activity in human neutrophils assessed as inhibition of fMLP/CB-induced superoxide anion generation by measuring superoxide dismutase SOD-inhibitable ferricytochrome c reduction incubated for 5 mins before fMLP/CB stimulation for 3 mins by spectrophotometry. In kind it is functional, cell-based. The essentials:
(§2)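 Same neutrophil preparation. Cells at 6 × 10^5/mL with 0.5 mg/mL ferricytochrome c and 1 mM Ca2+ were equilibrated 2 min at 37 °C and given compound or 0.1% DMSO for 5 min. Cytochalasin B (1 μg/mL) was added, then 100 nM fMLP. A550 was monitored continuously with stirring. Superoxide was calculated from the difference with versus without SOD (100 U/mL) using ε = 21.1/mM/10 mm. IC50 values are mean ± SD, n = 3.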
`CC(=O)O[C@H]1CC[C@]2(C)[C@H]3CCC4[C@@H]([C@]5(C)CC[C@@H](O)C(C)(C)O5)CC[C@@]4(C)[C@]3(C)CC[C@H]2C1(C)C` (some centres not stated): the IC50 is greater than 10 mg/L.
As to `COc1cc([C@H]2OC[C@H]3[C@@H]2CO[C@@H]3c2ccc(O)c(OC)c2)ccc1O`, the IC50 worked out at 1.3 mg/L (≈ 3.63 µM) and the inhibition result was “Dose-dependent effect”.
As for `O=C1C=CC2(O)CC(=O)OC2C1` (configuration not stated), the IC50 is greater than 10 mg/L.
For the compound `COc1ccc([C@H]2OC[C@@H]3C(=O)OC[C@@H]32)cc1OC`, the concentration for half-maximal inhibition (IC50) was determined as 5.6 mg/L (≈ 21.2 µM) and the inhibition entry is “Dose-dependent effect”.
In the case of `C/C(=C\C(=O)O)CC[C@H]1C(CO)=CC[C@H]2[C@@](C)(CO)CCC[C@]12C`, the IC50 was determined as 8.3 mg/L (≈ 24.7 µM).
Same read-out and setting: for `CC(=O)O[C@H]1CC[C@]2(C)[C@H]3CCC4[C@@H]([C@@](C)(O)CCC=C(C)C)CC[C@@]4(C)[C@]3(C)CC[C@H]2C1(C)C` (some centres not stated) the value was greater than 10 mg/L; for `COC(C)(C)/C=C/C[C@](C)(O)[C@H]1CC[C@]2(C)C1CC[C@@H]1[C@@]3(C)CC[C@H](OC(C)=O)C(C)(C)[C@@H]3CC[C@]12C` (some centres not stated), greater than 10 mg/L; for `CC(=O)O[C@H]1CC[C@]2(C)[C@H]3CC=C4[C@@H]5CC(C)(C)CC[C@]5(C(=O)O)CC[C@@]4(C)[C@]3(C)CC[C@H]2C1(C)C` [ACETYL OLEANOLIC ACID], greater than 10 mg/L.
For the compound `C[C@@H]1O[C@@H](OC[C@H]2O[C@@H](OCCc3ccc(O)c(O)c3)[C@H](O)[C@@H](O)[C@@H]2OC(=O)/C=C/c2ccc(O)c(O)c2)[C@H](O)[C@H](O)[C@H]1O` [FORSYTHIASIDE], the IC50 is 1.4 mg/L (≈ 2.24 µM) and the inhibition entry was “Dose-dependent effect”.
The matching figures for `C[C@H]1[C@H](C)CC[C@]2(C(=O)O)CC[C@]3(C)C(=CC[C@@H]4[C@@]5(C)CC[C@H](O)C(C)(C)[C@@H]5CC[C@]43C)[C@H]12` [URSOLIC ACID]: 0.6 mg/L (≈ 1.31 µM) and “Dose-dependent effect”.
As to `C=C1CC[C@H]2[C@@](C)(COC=O)CCC[C@]2(C)[C@H]1CC/C(C)=C\C(=O)O`, the IC50 is greater than 10 mg/L.
Still for that read-out and setting: for `C=C1CC[C@@H]2[C@](C)(CCC[C@@]2(C)C(=O)O)[C@H]1CC/C(C)=C\C(=O)O` the value was greater than 10 mg/L; for `C=C1CC[C@H]2[C@](C)(CO)CCC[C@]2(C)[C@H]1CC/C(C)=C/C(=O)O`, greater than 10 mg/L.

Another assay relates to Neutrophil. The assay can be described thus: Anti-inflammatory activity in human neutrophils assessed as inhibition of fMLP/CB-induced superoxide anion generation by measuring superoxide dismutase SOD-inhibitable ferricytochrome c reduction at 10 ug/ml incubated for 5 mins before fMLP/CB stimulation for 3 mins by spectrophotometry. In kind it is functional. The essentials:
as §2
In the case of `COc1cc([C@H]2OC[C@H]3[C@@H]2CO[C@@H]3c2ccc(O)c(OC)c2)ccc1O`, the inhibition at 10 µg/mL is greater than 50%.
Same read-out and setting: the figure for `COc1ccc([C@H]2OC[C@@H]3C(=O)OC[C@@H]32)cc1OC` is greater than 50%; for `C/C(=C\C(=O)O)CC[C@H]1C(CO)=CC[C@H]2[C@@](C)(CO)CCC[C@]12C` it is greater than 50%.
For `C[C@@H]1O[C@@H](OC[C@H]2O[C@@H](OCCc3ccc(O)c(O)c3)[C@H](O)[C@@H](O)[C@@H]2OC(=O)/C=C/c2ccc(O)c(O)c2)[C@H](O)[C@H](O)[C@H]1O` [FORSYTHIASIDE], the inhibition at 10 µg/mL is greater than 50%.
The same measure, in the same setting: for `C[C@H]1[C@H](C)CC[C@]2(C(=O)O)CC[C@]3(C)C(=CC[C@@H]4[C@@]5(C)CC[C@H](O)C(C)(C)[C@@H]5CC[C@]43C)[C@H]12` [URSOLIC ACID] the value was greater than 50%.

For the origin of these results see ChEMBL document CHEMBL4184133, “Chemical Constituents and Anti-inflammatory Principles from the Fruits of Forsythia suspensa” (J Nat Prod, 2017).
